pEC50, pIC50: −log10 of the molar value. Activity calls are given as the source filed them. No cut-off for these calls is given here.
Columns and labels:
[1] = target: T1, Transient receptor potential cation channel subfamily M member 2 (Homo sapiens, UniProt O94759); assay: Antagonist activity at human TRPM2 expressed in HEK293 cells assessed as inhibition of ADPR-induced maximum outward potassium current at +15 mV by whole-cell patch-clamp electrophysiology; format: cell-based; details: for IC50: hek293; for pIC50: read-out: IC50
In short: (§1)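 Stable clonal HEK293 line expressing human TRPM2 (with EGFP, G418-selected). Whole-cell patch clamp at room temperature; bath had 140 mM NMDG, 1 mM Ca2+, pH 7.4; KCl/EGTA pipet solution held 200 nM free Ca2+. Channel was activated by 100 μM ADPR in the pipet, and analogue was added to the same pipet solution. Read-out: maximum outward current at +15 mV from repeated ramps every 5 s over 450 s.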

[2] = target: T1, Transient receptor potential cation channel subfamily M member 2; assay: Antagonist activity at human TRPM2 expressed in HEK293 cells assessed as partial inhibition of ADPR-induced maximum outward potassium current at +15 mV by whole-cell patch-clamp electrophysiology; format: cell-based; in short: as §1
[3] = target: T1, Transient receptor potential cation channel subfamily M member 2; assay: Antagonist activity at human TRPM2 expressed in HEK293 cells assessed as inhibition of ADPR-induced maximum outward potassium current at 100 uM at +15 mV by whole-cell patch-clamp electrophysiology; format: cell-based; in short: as §1
[4] = target: T1, Transient receptor potential cation channel subfamily M member 2; assay: Antagonist activity at human TRPM2 expressed in HEK293 cells assessed as inhibition of ADPR-induced maximum outward potassium current at 900 uM at +15 mV by whole-cell patch-clamp electrophysiology; format: cell-based; in short: as §1
[5] = target: T1, Transient receptor potential cation channel subfamily M member 2; assay: Inhibition of TRPM2 (unknown origin)
[6] = target: T1, Transient receptor potential cation channel subfamily M member 2; assay: Partial antagonist activity at TRPM2 in human polymorphonuclear neutrophils assessed as reduction in fMLP-induced chemotaxis at 100 uM preincubated for 15 mins followed by fMLP-challenge by microscopic analysis
In short: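 Primary human PMN at 3 × 10^6/mL, in Ca2+ buffer with 10% autologous plasma, were held 15 min at room temperature with 100 μM analogue in fibronectin-coated microfluidic chemotaxis slides. A 0→50 nM fMLP gradient was applied, and bright-field images were taken every 30 s for 1 h. Cells were tracked manually; read-out was displacement along the gradient.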

[7] = target: T1, Transient receptor potential cation channel subfamily M member 2; assay: Partial antagonist activity at TRPM2 in human polymorphonuclear neutrophils assessed as reduction in fMLP-induced intracellular calcium accumulation at 100 uM preincubated for 15 mins followed by fMLP-challenge by fluorescence microscopic analysis relative to control; format: cell-based; design: scale not given: the % may be the effect or the level left
In short: (§2)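 Primary human PMN were used within 6 h of blood donation, loaded with 4 μM Fura-2/AM for 30 min at 37 °C, and plated on fibronectin/BSA-coated coverslips. Cells were preincubated 15 min at ambient temperature with 10 mM ascorbate plus 100 μM analogue. About 70 s into recording they were stimulated with 1 μM fMLP or 10 μM A5 peptide. Read-out: ratiometric Ca2+ imaging, single-cell traces synchronized to the first peak.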

[8] = target: T1, Transient receptor potential cation channel subfamily M member 2; assay: Partial antagonist activity at TRPM2 in human polymorphonuclear neutrophils assessed as reduction in A5 peptide-induced intracellular calcium accumulation at 100 uM preincubated for 15 mins followed by A5 peptide-challenge by fluorescence microscopic analysis relative to control; format: cell-based; design: scale not given: the % may be the effect or the level left; in short: as §2
[9] = target: T1, Transient receptor potential cation channel subfamily M member 2; assay: Inhibition of human recombinant TRPM2
[10] = target: T1, Transient receptor potential cation channel subfamily M member 2; assay: Inhibition of TRPM2 (unknown origin) expressed in HEK293 cells assessed as inhibition of ADP-ribose-induced current by patch clamp technique; format: cell-based
[11] = target: T1, Transient receptor potential cation channel subfamily M member 2; assay: Inhibition of human TRPM2 expressed in HEK293 cells assessed as inhibition of ADP-ribose-induced current by patch clamp electrophysiology; format: cell-based
In short: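 Whole-cell patch clamp of a stable HEK293 clone co-expressing human TRPM2 and EGFP (G418-selected), at room temperature. Bath: 140 mM NMDG, 1 mM Ca²⁺, pH 7.4. Pipette: KCl-based with 200 nM free Ca²⁺ and 100 μM ADPR, with analogue added to it (0.1% DMSO for lipophilic ones). Voltage ramps from −85 mV every 5 s for 450 s. Maximum outward current at +15 mV is normalised to the ADPR control and fitted to a logistic curve for IC50.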

[12] = target: T1, Transient receptor potential cation channel subfamily M member 2; assay: Inhibition of human TRPM2 expressed in HEK293 cells assessed as inhibition of H2O2-induced intracellular calcium level by patch clamp technique; format: cell-based
[13] = target: T1, Transient receptor potential cation channel subfamily M member 2; assay: Activation of TRPM2 (unknown origin)
In short: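 Whole-cell patch clamp at room temperature on a HEK293 clone stably expressing human TRPM2 with EGFP (G418-selected). Bath solution: 140 mM NMDG, 5 mM KCl, 3.3 mM MgCl₂, 1 mM CaCl₂, HEPES pH 7.4. KCl pipet solution with free Ca²⁺ buffered to 200 nM by EGTA, plus 100 μM ADPR. Cells held at −50 mV with 140 ms ramps from −85 mV every 5 s for 450 s. Read-out was the maximum outward current at +15 mV.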

T1 sequence (O94759 whole entry): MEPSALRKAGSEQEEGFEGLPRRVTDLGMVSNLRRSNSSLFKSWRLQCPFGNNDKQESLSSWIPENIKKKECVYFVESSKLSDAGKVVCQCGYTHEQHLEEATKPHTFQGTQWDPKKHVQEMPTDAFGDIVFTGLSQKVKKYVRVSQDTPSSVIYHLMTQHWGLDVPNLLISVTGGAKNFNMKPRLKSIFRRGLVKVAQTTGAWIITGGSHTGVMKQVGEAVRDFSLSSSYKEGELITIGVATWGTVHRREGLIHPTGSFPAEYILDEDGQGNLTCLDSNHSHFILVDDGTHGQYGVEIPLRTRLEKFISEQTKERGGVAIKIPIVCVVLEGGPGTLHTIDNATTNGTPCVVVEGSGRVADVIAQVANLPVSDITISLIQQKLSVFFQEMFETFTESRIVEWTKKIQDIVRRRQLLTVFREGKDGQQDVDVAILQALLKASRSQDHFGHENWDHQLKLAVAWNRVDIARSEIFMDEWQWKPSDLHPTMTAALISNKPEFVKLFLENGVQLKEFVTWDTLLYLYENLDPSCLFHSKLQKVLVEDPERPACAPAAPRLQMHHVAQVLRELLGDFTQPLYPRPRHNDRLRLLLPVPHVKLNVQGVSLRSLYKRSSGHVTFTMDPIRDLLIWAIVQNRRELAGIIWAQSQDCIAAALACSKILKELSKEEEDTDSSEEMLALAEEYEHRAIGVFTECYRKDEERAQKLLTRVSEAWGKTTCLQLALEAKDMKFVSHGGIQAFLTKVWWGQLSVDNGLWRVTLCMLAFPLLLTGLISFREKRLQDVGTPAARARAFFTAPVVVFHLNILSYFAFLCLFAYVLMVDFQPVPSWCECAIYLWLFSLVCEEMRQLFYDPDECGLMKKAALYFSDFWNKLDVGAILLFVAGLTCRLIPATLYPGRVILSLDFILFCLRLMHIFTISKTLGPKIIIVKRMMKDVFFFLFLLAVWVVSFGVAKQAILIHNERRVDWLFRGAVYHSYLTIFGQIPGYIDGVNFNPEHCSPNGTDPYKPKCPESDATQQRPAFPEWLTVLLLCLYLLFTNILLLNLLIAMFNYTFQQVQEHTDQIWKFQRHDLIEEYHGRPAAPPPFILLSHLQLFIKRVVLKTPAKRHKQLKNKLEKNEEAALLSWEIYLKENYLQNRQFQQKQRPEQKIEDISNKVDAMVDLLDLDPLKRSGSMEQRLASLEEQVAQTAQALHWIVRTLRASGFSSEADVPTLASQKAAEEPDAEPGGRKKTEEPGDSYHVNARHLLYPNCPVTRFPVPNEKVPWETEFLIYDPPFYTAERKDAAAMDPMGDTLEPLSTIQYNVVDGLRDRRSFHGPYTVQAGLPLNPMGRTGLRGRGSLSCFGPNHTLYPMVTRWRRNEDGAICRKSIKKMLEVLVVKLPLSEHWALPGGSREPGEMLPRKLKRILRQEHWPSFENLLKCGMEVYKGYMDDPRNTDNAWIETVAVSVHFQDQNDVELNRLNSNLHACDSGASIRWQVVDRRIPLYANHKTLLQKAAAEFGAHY

Nc1ncnc2c1nc(N)n2[C@@H]1O[C@H](COP(=O)(O)OP(=O)(O)OC[C@H]2OC(O)[C@H](O)[C@@H]2O)[C@@H](O)[C@H]1O (stereo not given in full)
IC50 [1]: Not Active

Nc1ncnc2c1ncn2[C@@H]1O[C@H](COP(=O)(O)OP(=O)(O)OC2CCCC2)[C@@H](O)[C@H]1O
pIC50 [2]: > 3.05

COc1ncnc2c1ncn2[C@@H]1O[C@H](COP(=O)(O)OP(=O)(O)OC[C@H]2OC(O)[C@H](O)[C@@H]2O)[C@@H](O)[C@H]1O (stereo not given in full)
IC50 [1]: Not Active

Nc1ncnc2c1ncn2[C@@H]1O[C@H](CNc2c(NC[C@H]3O[C@@H](O)[C@H](O)[C@@H]3O)c(=O)c2=O)[C@@H](O)[C@H]1O
inhibition [3]: inactive

Nc1ncnc2c1ncn2[C@@H]1O[C@H](COP(=O)(O)O)[C@@H](O)[C@H]1O [ADENOSINE PHOSPHATE]
inhibition [4]: inactive | pIC50 [5]: 4.15

Nc1ncnc2c1nc(-c1ccccc1)n2[C@@H]1O[C@H](COP(=O)(O)OP(=O)(O)OC[C@H]2OC(O)[C@H](O)[C@@H]2O)[C@@H](O)[C@H]1O (stereo not given in full)
Activity [6]: Active | Activity [7]: 31.8% | pIC50 [1]: 4.96 | Activity [8]: 31.4%

Nc1ncnc2c1ncn2CCCCOP(=O)(O)OP(=O)(O)OC[C@H]1OC(O)[C@H](O)[C@@H]1O (stereo not given in full)
inhibition [3]: inactive

Nc1ncnc2c1nc(Br)n2[C@@H]1O[C@H](COP(=O)(O)OP(=O)(O)OC[C@H]2OC(O)[C@H](O)[C@@H]2O)[C@@H](O)[C@H]1O (stereo not given in full)
pIC50 [1]: 3.52

Nc1ncnc2c1cc(Br)n2[C@@H]1O[C@H](COP(=O)(O)OP(=O)(O)OC[C@H]2OC(O)[C@H](O)[C@@H]2O)[C@@H](O)[C@H]1O (stereo not given in full)
IC50 [1]: Not Active

O=C(O)c1ccccc1Nc1cccc(C(F)(F)F)c1 [FLUFENAMIC ACID]
pIC50 [9]: 4.15

Nc1ncnc2c1nc(-c1ccc(CC(N)C(=O)O)cc1)n2[C@@H]1O[C@H](COP(=O)(O)O)[C@@H](O)[C@H]1O (stereo not given in full)
inhibition [3]: inactive

Nc1ncnc2c1nc(-c1ccccc1)n2[C@@H]1O[C@H](COP(=O)(O)OP(=O)(O)OC2CCCC2)[C@@H](O)[C@H]1O
inhibition [3]: Active | pIC50 [1]: 4.82

O=c1[nH]cnc2c1ccn2[C@@H]1O[C@H](COP(=O)(O)OP(=O)(O)OC[C@H]2OC(O)[C@H](O)[C@@H]2O)[C@@H](O)[C@H]1O (stereo not given in full)
IC50 [1]: Not Active

Nc1ncnc2c1ncn2[C@@H]1O[C@H](COP(=O)(O)OP(=O)(O)O)[C@@H](O)[C@H]1O
inhibition [4]: inactive

Nc1ncnc2c1nc(-c1ccccc1)n2[C@H]1C[C@H](O)[C@@H](COP(=O)(O)OP(=O)(O)OC[C@H]2OC(O)[C@H](O)[C@@H]2O)O1 (stereo not given in full)
inhibition [4]: Active | pIC50 [1]: 5.52

COPPER
pIC50 [10]: 5.59

Nc1ncnc2c1nc(-c1ccccc1)n2[C@@H]1O[C@H](Cn2cc(COC[C@H]3OC(O)[C@H](O)[C@@H]3O)nn2)[C@@H](O)[C@H]1O (stereo not given in full)
inhibition [3]: inactive

Clc1ccc(COC(Cn2ccnc2)c2ccc(Cl)cc2Cl)cc1 (stereo not given) [ECONAZOLE]
pIC50 [5]: > 5.52

Nc1nc(F)nc2c1ncn2[C@@H]1O[C@H](COP(=O)(O)OP(=O)(O)OC[C@H]2OC(O)[C@H](O)[C@@H]2O)[C@@H](O)[C@H]1O (stereo not given in full)
IC50 [1]: Not Active

Nc1ncnc2c1nc(Cl)n2[C@@H]1O[C@H](COP(=O)(O)O)[C@@H](O)[C@H]1O
inhibition [4]: inactive | IC50 [1]: Not Active

CCCCCCNc1c(NC[C@H]2O[C@@H](n3cnc4c(N)ncnc43)[C@H](O)[C@@H]2O)c(=O)c1=O
inhibition [3]: inactive

Cc1cccc(Nc2ccccc2C(=O)O)c1C [MEFENAMIC ACID]
pIC50 [9]: 3.91

CCCCNc1c(NC[C@H]2O[C@@H](n3cnc4c(N)ncnc43)[C@H](O)[C@@H]2O)c(=O)c1=O
inhibition [3]: inactive

Cc1cccc(Nc2ccccc2C(=O)O)c1
pIC50 [11]: 4.12

Nc1ncnc2c1ncn2[C@@H]1O[C@H](CNc2c(NC3CCCC3)c(=O)c2=O)[C@@H](O)[C@H]1O
inhibition [3]: inactive

Nc1ncnc2c1nc(-c1ccsc1)n2[C@@H]1O[C@H](COP(=O)(O)OP(=O)(O)OC[C@H]2OC(O)[C@H](O)[C@@H]2O)[C@@H](O)[C@H]1O (stereo not given in full)
pIC50 [1]: 4.29

O=C(O)c1cccnc1Nc1cccc(C(F)(F)F)c1 [NIFLUMIC ACID]
pIC50 [9]: 3.83

Nc1ncnc2c1ncn2[C@@H]1O[C@H](COP(=O)(O)OP(=O)(O)OP(=O)(O)OC[C@H]2OC(O)[C@H](O)[C@@H]2O)[C@@H](O)[C@H]1O (stereo not given in full)
inhibition [4]: inactive

CC(=O)c1cccc(-c2nc3c(N)ncnc3n2[C@@H]2O[C@H](COP(=O)(O)OP(=O)(O)OC[C@H]3OC(O)[C@H](O)[C@@H]3O)[C@@H](O)[C@H]2O)c1 (stereo not given in full)
pIC50 [1]: 4.31

O=c1[nH]cnc2c1ncn2[C@@H]1O[C@H](COP(=O)(O)OP(=O)(O)OC[C@H]2OC(O)[C@H](O)[C@@H]2O)[C@@H](O)[C@H]1O (stereo not given in full)
IC50 [1]: Not Active

CCCCCc1ccc(/C=C/C(=O)Nc2ccccc2C(=O)O)cc1
pIC50 [12]: 5.77

Clc1ccccc1C(c1ccccc1)(c1ccccc1)n1ccnc1 [CLOTRIMAZOLE]
pIC50 [5]: > 5.52

Nc1ncnc2c1ncn2[C@@H]1O[C@H](COP(=O)(O)OP(=O)(O)OC[C@H]2OC(O)[C@H](O)[C@@H]2O)[C@@H](O)[C@H]1O (stereo not given in full)
pEC50 [13]: 4.00
